Calls of active or inactive are those of the source. No cut-off for these calls is given here.
Key:
[1] = test system: Trypanosoma cruzi; experiment: Trypanocidal activity against Trypanosoma cruzi TINF/CH/1956/Tulahuen DTU 6 epimastigotes after 48 hrs by resazurin dye based assay; format: functional, organism-based; details: TINF/CH/1956/Tulahuen DTU 6, 48 h
Outline: (§1)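 Exponential-phase epimastigotes were seeded at 5×10^5 mL^-1 with compounds at 100–0.2 µM (DMSO 0.01% v/v) at 28 °C. After 48 h, resazurin was added for another 24 h. SDS was then added and absorbance read at 570 and 600 nm.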

[2] = test system: Trypanosoma cruzi; experiment: Induction of mitochondrial membrane potential disruption in Trypanosoma cruzi MHOM/Pe/2011/Arequipa DTU 5 epimastigotes assessed as inhibition of DNA replication and RNA synthesis at IC25 after 72 hrs by acridine orange staining based flow cytometry relative to control; format: functional
Outline: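 Arequipa epimastigotes were exposed for 72 h at IC25. DNA/RNA content was measured as acridine orange fluorescence by flow cytometry and compared with untreated control.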

[3] = test system: Trypanosoma cruzi; experiment: Antitrypanosomal activity against Trypanosoma cruzi MHOM/Pe/2011/Arequipa DTU 5 epimastigotes assessed as reduction in mitochondrial membrane potential at IC25 after 72 hrs by Rho123 staining based flow cytometry relative to control; format: functional; parameters: scale not given: the % may be the effect or the level left
Outline: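 Arequipa epimastigotes were exposed at IC25 for 72 h, then labelled with Rhodamine 123 and analysed by flow cytometry. Result is % alteration in mitochondrial membrane potential versus untreated control.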

[4] = target: T1, Superoxide dismutase (Trypanosoma cruzi (strain CL Brener), UniProt Q4DCQ3); experiment: Inhibition of Trypanosoma cruzi MHOM/Pe/2011/Arequipa DTU 5 epimastigotes Fe-SOD by UV-Visible spectrophotometric method
T1 sequence (Q4DCQ3 whole entry): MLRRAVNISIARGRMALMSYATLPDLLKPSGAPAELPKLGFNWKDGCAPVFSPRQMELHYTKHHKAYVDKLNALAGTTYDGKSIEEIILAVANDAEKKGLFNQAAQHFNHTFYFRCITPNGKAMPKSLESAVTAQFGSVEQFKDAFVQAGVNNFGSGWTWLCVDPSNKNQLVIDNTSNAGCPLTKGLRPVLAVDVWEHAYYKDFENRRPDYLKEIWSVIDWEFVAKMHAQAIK
Outline: (§2)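 SOD activity of parasite Fe-SOD and human CuZn-SOD was measured spectrophotometrically by the Beyer and Fridovich method, with compounds at 1–100 µM. Values are averages of three rate determinations; IC50 was obtained by linear regression and differences were tested by Newman-Keuls.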

[5] = test system: Trypanosoma cruzi; experiment: Trypanocidal activity against Trypanosoma cruzi IRHOD/CO/2008/SN3 DTU 1 epimastigotes after 48 hrs by resazurin dye based assay; format: functional, organism-based; details: IRHOD/CO/2008/SN3 DTU 1, 48 h; outline: as §1
[6] = test system: Mus musculus; experiment: (§3) Cardiotoxicity in Balb/c mouse infected with Trypanosoma cruzi MHOM/Pe/2011/Arequipa DTU 5 trypamastigotes assessed as change in serum LDH level at 100 mg/kg, po once daily for 5 consecutive days starting from day 10 post infection measured on day 127 post infection by biochemical analysis relative to control; format: toxicity, organism-based; details: in vivo
[7] = test system: Trypanosoma cruzi; experiment: Antitrypanosomal activity against Trypanosoma cruzi MHOM/Pe/2011/Arequipa DTU 5 trypamastigotes infected in Balb/c mouse assessed as reduction in splenomegaly at 100 mg/kg, po once daily for 5 consecutive days starting from day 75 post infection measured on day 127 post infection relative to control; format: functional; parameters: scale not given: the % may be the effect or the level left
[8] = test system: Mus musculus; experiment: Toxicity in Balb/c mouse assessed as reduction in body mass at […], po once daily for 5 consecutive days starting from day 75 post infection relative to control; format: organism-based; parameters: scale not given: the % may be the effect or the level left; details: in vivo
Outline: (§4)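 Infected female BALB/c mice, six per group, received oral doses of 20 mg·kg^-1/day for 5 consecutive days (total 100 mg·kg^-1) in 5% DMSO/0.5% HPMC vehicle, from day 10 or day 75 pi. Body mass and deaths were monitored during and after treatment.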

[9] = test system: Trypanosoma cruzi; experiment: Antitrypanosomal activity against Trypanosoma cruzi MHOM/Pe/2011/Arequipa DTU 5 trypamastigotes infected in Balb/c mouse assessed as reduction in Ig-G level in serum at 100 mg/kg, po once daily for 5 consecutive days starting from day 75 post infection measured on day 81 post infection by ELISA; format: functional, organism-based
[10] = test system: Mus musculus; experiment: as §3, with “Nephrotoxicity” for “Cardiotoxicity”, “decrease in uric acid level” for “change”, “serum” for “serum LDH level”, “16” for “127”; format: toxicity, organism-based; parameters: scale not given: the % may be the effect or the level left; details: in vivo
[11] = test system: Mus musculus; experiment: as §3, with “Hepatotoxicity” for “Cardiotoxicity”, “alkaline phosphatase” for “serum LDH”; format: toxicity, organism-based; details: in vivo
[12] = Selectivity index, ratio of IC50 for African green monkey Vero cells to IC50 for Trypanosoma cruzi TINF/CH/1956/Tulahuen DTU 6 epimastigotes; format: toxicity; details: read-out: Ratio IC50
Outline: (§5)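 SI is Vero IC50 divided by the IC50 for the stated parasite form. For Vero cytotoxicity, cells were seeded at 1.25×10^4 mL^-1 with compounds at 1000–1 µM, incubated 48 h, then given resazurin for a further 24 h (72 h total), with absorbance read at 570/600 nm. Triplicate, four determinations.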

[13] = Selectivity index, ratio of IC50 for African green monkey Vero cells to IC50 for Trypanosoma cruzi MHOM/Pe/2011/Arequipa DTU 5 epimastigotes; format: toxicity; details: read-out: Ratio IC50; outline: as §5
[14] = Selectivity index, ratio of IC50 for African green monkey Vero cells to IC50 for Trypanosoma cruzi IRHOD/CO/2008/SN3 DTU 1 amastigotes infected in African green monkey Vero cells; format: toxicity; details: read-out: Ratio IC50; outline: as §5
[15] = Selectivity index, ratio of IC50 for African green monkey Vero cells to IC50 for Trypanosoma cruzi IRHOD/CO/2008/SN3 DTU 1 epimastigotes; format: toxicity; details: read-out: Ratio IC50; outline: as §5
[16] = test system: Mus musculus; experiment: as §3, with “Hepatotoxicity” for “Cardiotoxicity”, “total bilirubin” for “serum LDH”, “[…],” for “100 mg/kg,”; format: toxicity, organism-based; details: in vivo
Outline: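 Serum clinical chemistry in Arequipa-infected female BALB/c mice. Oral 20 mg·kg-1 per day for 5 days, started day 10 or day 75 pi. Samples taken at day 16 pi or day 81 pi, and on necropsy day. Markers: CK-MB and LDH (U/L), AST, ALT and alkaline phosphatase (U/L), total bilirubin. Results scored relative to infected untreated controls; uninfected reference n = 15.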

[17] = test system: Mus musculus; experiment: as §3, with “Hepatotoxicity” for “Cardiotoxicity”, “decrease” for “change”, “total bilirubin” for “serum LDH”, “16” for “127”; format: toxicity, organism-based; parameters: scale not given: the % may be the effect or the level left; details: in vivo
[18] = test system: Trypanosoma cruzi; experiment: Trypanocidal activity against Trypanosoma cruzi MHOM/Pe/2011/Arequipa DTU 5 epimastigotes after 48 hrs by resazurin dye based assay; format: functional, organism-based; details: MHOM/Pe/2011/Arequipa DTU 5, 48 h; outline: as §1
[19] = test system: Trypanosoma cruzi; experiment: Antitrypanosomal activity against Trypanosoma cruzi MHOM/Pe/2011/Arequipa DTU 5 epimastigotes assessed as effect on parasite glycolytic pathway by measuring reduction in pyruvate excretion at IC25 after 72 hrs by 1H NMR method; format: functional, organism-based
Outline: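 Arequipa epimastigotes exposed at IC25 for 72 h alongside an untreated control. Excreted catabolites were analysed by 1H NMR, and each peak is reported as % variation versus the control. Three separate determinations.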

[20] = target: T2, Superoxide dismutase (Trypanosoma cruzi (strain CL Brener)) (UniProt Q4DCQ3); experiment: Inhibition of Trypanosoma cruzi MHOM/Pe/2011/Arequipa DTU 5 epimastigotes Fe-SOD at 50 uM by UV-Visible spectrophotometric method relative to control; outline: as §2
T2 sequence (whole entry): T1 sequence (Q4DCQ3 whole entry)

[21] = test system: Mus musculus; experiment: Toxicity in Balb/c mouse assessed as reduction in body mass at […], po once daily for 5 consecutive days starting from day 10 post infection relative to control; format: organism-based; parameters: scale not given: the % may be the effect or the level left; details: in vivo; outline: as §4

| Structure (SMILES) | IC50 [1] [µM] | inhibition (INH) [2] [%] | Activity [3] [%] | IC50 [4] [µM] | IC50 [5] [µM] | Activity [6] [%] | Activity [7] | Activity [8] [%] | Activity [9] | Activity [10] | Activity [11] [%] | selectivity ratio [12] | selectivity ratio [13] | selectivity ratio [14] | selectivity ratio [15] | Activity [16] [%] | IC50 [18] [µM] | Activity [19] | inhibition [20] [%] | Activity [21] [%] | further results |
| --- | --- | --- | --- | --- | --- | --- | --- | --- | --- | --- | --- | --- | --- | --- | --- | --- | --- | --- | --- | --- | --- |
| O=C(Cn1ccnc1[N+](=O)[O-])NCc1ccccc1 [BENZNIDAZOLE] | 19.7 | 22.4 | 35.4 |  |  |  |  |  |  |  |  |  |  |  |  |  |  |  |  |  |  |
| COc1ccc(C(=O)CCN2CCN(c3ccc(Cl)cc3)CC2)cc1 | 7.3 | 18 | 27.4 | 6.5 | 6.3 | < 10 | 68% | > 10 | inactive | <= 30% | < 10 | 40.9 | 31.5 | 51.5 | 47.8 | < 10 | 9.5 | inactive | 100 | > 10 | Activity [17]: <= 10% |
| COc1ccc(C(=O)CCN2CCN(c3ccc([N+](=O)[O-])cc3)CC2)cc1 | 37.4 | 72.9 | 76.3 | 5 | 22 | < 10 | Active | > 10 | inactive | <= 20% | < 10 | 15.7 | 18.6 | 19.2 | 26.7 | < 10 | 31.6 | inactive | 100 | > 10 |  |
| COc1ccc(C(=O)CCN2CCN(c3ccc(F)cc3)CC2)cc1 | 1.8 | 24.6 | 25.6 | 7.8 | 2 | < 10 | Active | > 10 | inactive |  | < 10 | 30.2 | 40.2 | 17.6 | 27.9 | < 10 | 1.4 | Active | 100 | > 10 | Activity [17]: <= 10% |
